An excerpt weighted towards active compounds, which were near 1.9% of everything screened.
PP1 counter: PP1-alpha (human) inhibition in PP5 counter-screen; P62136; purified PP1alpha, OMFP fluorescence; inhibition, % at 6.7 µM; 0.9% of 320,000 active; AID 2235;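 active = inhibition above the mean inhibition of all tested compounds plus 3 SD, computed separately for each screening campaign, cut at about 15% in these data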
PP5 primary: blocks human protein phosphatase 5 activity | P53041 | purified PP5c, OMFP substrate fluorescence | inhibition, % at 6.7 µM | 0.18% of 320,000 active;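 active = inhibition above the campaign's mean inhibition across all tested compounds plus 3 SD, cut at about 9.5% in these data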;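 also: 0% = DMSO only and 100% = 100 µM cantharidin control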
Scp1 inh: blocks human Scp-1 phosphatase activity; 0.88% of 340,000 active; Q9GZU7; inhibition, % at 20 µM; Recombinant Scp1, phosphopeptide, malachite green phosphate absorbance;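 active = inhibition above about 50% at 20 µM, limit read from the data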;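 also: plate controls were DMSO wells with enzyme for no effect and wells lacking enzyme for full effect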
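Assay system: SCP-1 catalytic fragment, aa 76-261 | Buffer or medium: Tris acetate buffer pH 5.5 with MgCl2 and Tween-20 | Compound: One concentration, 20 µM, with 1.0% DMSO | Also added: Phospho 17-mer peptide substrate | Signal: Absorbance at 630 nm | Incubation: 45 min enzyme reaction at room temperature | Measure: % inhibition of SCP-1 phosphate liberation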
LMPTP inh: blocks human LMPTP phosphatase; P24666; recombinant LMPTP-A, OMFP fluorogenic substrate, fluorescence intensity; inhibition, % at 20 µM; 0.22% of 360,000 active;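 active = compounds that cut the enzyme signal by at least half of the control window in the single-dose screen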;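 also: plate controls were DMSO wells with enzyme plus substrate for no effect and substrate without enzyme for full effect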
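Material: LMPTP-A; amount: 0.625 nM enzyme; doses: single 20 µM dose; times: reaction 50 min, room temperature, dark; technique: fluorescence intensity of OMFP turnover product; benchmarks: no-enzyme and uninhibited controls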
STEP inh: STEP (human) phosphatase inhibition; P54829; recombinant STEP, OMFP fluorogenic substrate, fluorescence; inhibition, % at 20 µM; 0.25% of 360,000 active; AID 588621;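 active = inhibition at 20 µM, scaled per plate between control wells, above about 37%, limit read from the data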;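 also: 0% = DMSO with enzyme and substrate and 100% = substrate only without enzyme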
Target sequence (P54829 whole entry, looked up): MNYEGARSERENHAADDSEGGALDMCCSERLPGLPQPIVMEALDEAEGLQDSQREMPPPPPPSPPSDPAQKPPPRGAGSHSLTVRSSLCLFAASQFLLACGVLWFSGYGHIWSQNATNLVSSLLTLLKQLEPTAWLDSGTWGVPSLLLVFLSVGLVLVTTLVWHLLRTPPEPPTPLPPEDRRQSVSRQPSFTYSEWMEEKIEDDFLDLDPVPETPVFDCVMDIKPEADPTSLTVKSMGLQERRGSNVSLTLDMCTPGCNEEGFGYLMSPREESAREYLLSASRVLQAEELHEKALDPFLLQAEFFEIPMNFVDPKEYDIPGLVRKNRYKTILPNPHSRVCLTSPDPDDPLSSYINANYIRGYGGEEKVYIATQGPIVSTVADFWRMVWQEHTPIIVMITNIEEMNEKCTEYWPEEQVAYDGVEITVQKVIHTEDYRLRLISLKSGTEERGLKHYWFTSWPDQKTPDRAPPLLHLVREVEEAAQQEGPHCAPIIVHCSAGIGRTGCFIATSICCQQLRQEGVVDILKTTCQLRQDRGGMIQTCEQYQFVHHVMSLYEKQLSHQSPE
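System: STEP phosphatase, cell-free reaction; Buffer or medium: Bis-Tris pH 6.0 buffer with DTT, detergent; Incubation: 20 min at room temperature, dark; Measured by: fluorescence, 480/540 nm.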
Starred values were filed as active, the others as inactive; · = not tested or not shown; ! = not confirmed by another sample.

SMILES	PP1 counter	PP5 primary	Scp1 inh	LMPTP inh	STEP inh
CCOC(=O)CSc1nc2c(sc(=S)n2-c2ccc(OCC)cc2)c(=O)[nH]1	3.4	-0.7	2.2	-0.9	-1.3
CCOc1ccc2nc(N3C(=O)C(O)=C(C(=O)c4ccco4)C3c3ccco3)sc2c1 (stereo not drawn)	13.8	1.4	10.4	10.8	7.0
O=C(O)C(c1ccccc1)N1C(=O)/C(=C\c2ccc(-c3ccc(Br)cc3)o2)SC1=S (stereo not drawn)	·	·	19.8	64.7*	10.6
CC1=CC(C)(C)N2C(=O)C3(C(C#N)=C(N)OC4=C3C(=O)CC(C)(C)C4)c3c(C)c(C)cc1c32 (stereo not drawn)	0.4	2.8	-1.8	-0.5	-2.2
O=S(=O)(Nc1ccccc1F)c1cccc(NC(=S)NCCN2CCOCC2)c1	·	·	-7.3	5.3	91.5*
C=CCOc1cccc(C2C(C(=O)c3cc4ccccc4o3)=C(O)C(=O)N2c2cc(C)on2)c1 (stereo not drawn)	28.4*	1.5	-13.6	32.3	8.4
CC(=O)c1ccc(S(=O)(=O)N2CCC(c3nnc(SCCN4CCCC4)n3C)CC2)cc1	1.1	0.1	-5.5	-0.4	-0.3
Cc1ccc(-c2nn3c(C)nnc3s2)cc1NC(=O)c1ccc(-c2ccc(Cl)cc2Cl)o1	3.5	0.0	43.1	43.6	93.4*
O=C(COC(=O)c1ccccc1)Nc1ncc([N+](=O)[O-])s1	·	·	82.7*	65.2*	10.6
O=C(Nc1ccc2nc(-c3ccco3)c(-c3ccco3)nc2c1)N1CCCCCC1	36.6*	4.0	88.0*	·	·
O=C(c1cnn(C(=O)COc2ccc(Cl)cc2)c1)c1ccccc1O	-2.7	0.8	21.2	-1.4	8.9
CCCCCn1c(N)c(-c2nc3ccccc3o2)c2c([N+](=O)[O-])nn(CC)c(=O)c21	0.9	2.4	102.0*	55.9*	37.5
O=c1nc2s/c(=C\c3ccco3)c(=O)n2nc1Cc1ccc(F)cc1	1.0	1.5	77.4*	0.1	-1.2
CSc1sc(-c2n[nH]c(=S)n2C)c2c1C=CCC2	9.6	3.5	4.0	50.4*	-0.3
COc1cc(OC)c2c(-c3ccccc3)cc(=O)oc2c1C(CCN1CCN(c2ccccc2)CC1)c1ccc(N(C)C)cc1 (stereo not drawn)	15.9*	5.2	8.1	14.1	7.3
O=C1C(=Cc2cn(-c3ccccc3)nc2-c2ccc(OCc3ccccc3F)cc2)SC(=S)N1CCS(=O)(=O)O	·	·	·	88.7*	7.3
COc1ccccc1NC(=O)CSc1nnnn1C1CCCCC1	-3.1	-0.6	-7.1	-0.9	0.4
Cc1cc(C(=O)N/N=C/C=C/c2ccccc2)n[nH]1	-4.6	-0.5	-0.7	-0.6	0.9
Cc1ccn2c(NC3CCCCC3)c(-c3cccc(-c4cccc(Cl)c4)c3)nc2c1	17.1*	2.6	18.5	12.7	1.4
Cc1ccc(/C=c2\sc3nc(-c4ccco4)nn3c2=O)o1	1.9	2.2	81.3*	60.8*	71.6*
COc1cc(S(=O)(=O)Nc2ccccc2N2CCCCC2)ccc1NC(C)=O	-2.4	2.6	-0.1	0.8	-1.4
COC(=O)c1sc(NC(=O)c2cc(-c3ccccc3)nc3ccccc23)c(C#N)c1C	-0.1	1.3	-9.3	0.9	90.9*
COC(=O)C1=C(C)N(Cc2ccccc2)C(=NCC2CC2)N[C@H]1c1ccccc1	·	·	3.5	0.8	-0.8
COc1cccc(OC)c1-c1nn2c(-c3cc(-c4ccccc4)n[nH]3)nnc2s1	58.6*	5.4	90.3*	56.2*	3.6
O=C(NN=Cc1ccc2c(c1)OCO2)c1ccc([N+](=O)[O-])cc1	·	·	·	10.2	3.8
SMILES	PP1 counter	PP5 primary	Scp1 inh	LMPTP inh	STEP inh
N=C(N)SCc1ccc(Cl)cc1Cl	15.2*	0.7	-6.0	3.7	-3.5
CCOc1ccc(/C(O)=C2/C(=O)C(=O)N(CCN(CC)CC)C2c2ccco2)cc1 (stereo not drawn)	-0.9	1.7	-5.3	1.2	3.0
N#C/C(=C/c1cn(-c2ccccc2)nc1-c1cccc(S(=O)(=O)N2CCCC2)c1)C(=O)NCc1ccco1	15.8*	3.8	-10.7	0.9	-0.5
Oc1ccc(-c2csc(Nc3cccc4ccccc34)n2)cc1O	0.6	5.4	11.0	62.0*	3.2
O=C(Nc1cc(Sc2ccccn2)cc([N+](=O)[O-])c1)c1ccc([N+](=O)[O-])cc1	15.5*	4.5	-6.7	3.4	-0.2
Cc1nc2ccc(N)cc2c(=O)n1Cc1ccc(Cl)cc1	0.2	3.0	-9.2	1.1	-2.7
CC12CCC(=O)N1C(C(=O)NNC(=O)COc1ccccc1Cl)CS2 (stereo not drawn)	1.3	-1.9	-8.1	-2.2	-1.4
COc1ccc(C2CC(c3ccccc3)=NN2S(=O)(=O)c2ccc(C)cc2)c(OC)c1 (stereo not drawn)	4.9	0.4	-20.6	1.8	3.2
O=C(N/N=C/c1cc(Br)cc(Cl)c1O)c1ccc2c(c1)OCO2	3.9	0.2	90.8*	74.4*	99.1*

Screening results (PubChem BioAssay)
